Where “and” joins values, the source holds several entries; their conditions need not be identical. Equal entries are not always repeated.
Test system: Fibroblast
Experiment: Multiplex assay against human fibroblast
Type: toxicity, cell-based
In short: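 Cells were classed with CellPathfinder machine-learning gating, first as Hoechst high-intensity objects or normal cells, then (normal cells) as healthy, pyknosed or fragmented nuclei, and finally (pyknosed cells) as mitotic or apoptotic. Staining of live cells at seeding used Hoechst33342, BioTracker Green Microtubule Cytoskeleton Dye, MitoTracker Red and Annexin V Alexa Fluor 680, with imaging on a CQ1 microscope at 37°C and 5% CO2 after compound addition. Tubulin, mitochondrial-mass and membrane-permeability phenotypes are per cents of healthy-nucleus cells.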

[1] = 12 h, 1 µM, compound concentration 1 uM
[2] = 12 h, 10 µM, compound concentration 10 uM
[3] = 24 h, 1 µM, compound concentration 1 uM
[4] = 24 h, 10 µM, compound concentration 10 uM
[5] = 48 h, 1 µM, compound concentration 1 uM
[6] = 48 h, 10 µM, compound concentration 10 uM

With `O=C(NCCNCC(O)COc1ccc(O)cc1)N1CCOCC1.O=C(NCCNCC(O)COc1ccc(O)cc1)N1CCOCC1.O=C(O)/C=C/C(=O)O` (stereo not drawn) [XAMOTEROL FUMARATE] the “Population Apoptotic (%)” value [1] was 63% and 43%, the “Population Fragmented Nuclei (%)” value [1] was 15% and 23% and the “Population Healthy Nuclei (%)” value [1] was 67% and 53%. For the same compound, the “Population Hoechst High Intensity Objects (%)” value [1] was 2% and 4%, the “Population Mitochondria Different-Phenotype (%)” value [1] was 4% and 7% and the “Population Mitotic Cells (%)” value [1] was 36% and 56%. The “Population Normal (%)” value [1] was 97% and 95%, the “Population Pyknosed Nuclei (%)” value [1] was 17% and 23% and the “Population Tubulin-Different-Phenotype (%)” value [1] was 24% and 55%. For the same compound, the “Total Cell Count” value [1] was 114 and 167, the “Population Apoptotic (%)” value [2] was 30% and 17% and the “Population Fragmented Nuclei (%)” value [2] was 21% and 30%. For the same compound, the “Population Healthy Nuclei (%)” value [2] was 64% and 49%, the “Population Hoechst High Intensity Objects (%)” value [2] was 4% and 5% and the “Population Membrane Permeable-Phenotype (%)” value [2] was 2% and 4%. For the same compound, the “Population Mitochondria Different-Phenotype (%)” value [2] was 5% and 11%, the “Population Mitotic Cells (%)” value [2] was 70% and 82% and the “Population Normal (%)” value [2] was 95% and 94%. The “Population Pyknosed Nuclei (%)” value [2] was 14% and 20%, the “Population Tubulin-Different-Phenotype (%)” value [2] was 32% and 43% and the “Total Cell Count” value [2] was 143 and 154. For the same compound, the “Population Apoptotic (%)” value [3] was 68% and 50%, the “Population Fragmented Nuclei (%)” value [3] was 20% and 28% and the “Population Healthy Nuclei (%)” value [3] was 63% and 52%. The “Population Hoechst High Intensity Objects (%)” value [3] was 1% and 2%, the “Population Mitochondria Different-Phenotype (%)” value [3] was 2% and 6% and the “Population Mitotic Cells (%)” value [3] was 31% and 50%. The “Population Normal (%)” value [3] was 98% and 97%, the “Population Pyknosed Nuclei (%)” value [3] was 15% and 19% and the “Population Tubulin-Different-Phenotype (%)” value [3] was 25% and 63%. For the same compound, the “Total Cell Count” value [3] was 121 and 149, the “Population Apoptotic (%)” value [4] was 62% and 42% and the “Population Fragmented Nuclei (%)” value [4] was 20% and 34%. For the same compound, the “Population Healthy Nuclei (%)” value [4] was 67% and 54%, the “Population Hoechst High Intensity Objects (%)” value [4] was 1% and the “Population Membrane Permeable-Phenotype (%)” value [4] was 0% and 5%. For the same compound, the “Population Mitochondria Different-Phenotype (%)” value [4] was 0% and 8%, the “Population Mitotic Cells (%)” value [4] was 37% and 57% and the “Population Normal (%)” value [4] was 98%. The “Population Pyknosed Nuclei (%)” value [4] was 12% and 11%, the “Population Tubulin-Different-Phenotype (%)” value [4] was 31% and 41% and the “Total Cell Count” value [4] was 135 and 172. For the same compound, the “Population Apoptotic (%)” value [5] was 65% and 40%, the “Population Fragmented Nuclei (%)” value [5] was 27% and 42% and the “Population Healthy Nuclei (%)” value [5] was 57% and 46%. For the same compound, the “Population Hoechst High Intensity Objects (%)” value [5] was 1% and 2%, the “Population Membrane Permeable-Phenotype (%)” value [5] was 1% and 7% and the “Population Mitochondria Different-Phenotype (%)” value [5] was 2% and 4%. For the same compound, the “Population Mitotic Cells (%)” value [5] was 35% and 60%, the “Population Normal (%)” value [5] was 98% and 97% and the “Population Pyknosed Nuclei (%)” value [5] was 15% and 10%. The “Total Cell Count” value [5] was 131 and 140, the “Population Apoptotic (%)” value [6] was 56% and 52% and the “Population Fragmented Nuclei (%)” value [6] was 25% and 33%. The “Population Healthy Nuclei (%)” value [6] was 62% and 54%, the “Population Hoechst High Intensity Objects (%)” value [6] was 4% and 3% and the “Population Membrane Permeable-Phenotype (%)” value [6] was 1% and 6%. The “Population Mitochondria Different-Phenotype (%)” value [6] was 3% and 4%, the “Population Mitotic Cells (%)” value [6] was 43% and 47% and the “Population Normal (%)” value [6] was 95% and 96%. The “Population Pyknosed Nuclei (%)” value [6] was 11%, the “Population Tubulin-Different-Phenotype (%)” value [6] was 33% and 48% and the “Total Cell Count” value [6] was 144 and 157.
